Data: ChEMBL document CHEMBL4364240, “Tetracyclines as Inhibitors of Pre-microRNA Maturation: A Disconnection between RNA Binding and Inhibition” (ACS Med Chem Lett, 2019)
The source made the active and inactive calls. No cut-off for these calls is given here.

How the values were obtained:
[1] = target: microRNA 21; assay: Inhibition of Dicer mediated biotinylated pre-miRNA-21 (unknown origin) maturation preincubated for 15 mins followed by pre-miRNA-21 addition and measured after 5 hrs by cat-ELCCA; type: nucleic-acid assay
Summary of the method: (§1)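 Dose-response cat-ELCCA in which Dicer is in excess over the biotinylated pre-miRNA substrate to ensure adequate signal-to-background. IC50 values are derived from the inhibition curves and reported as 95% confidence intervals.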

[2] = Inhibition of biotinylated pre-let-7d microRNA (unknown origin) maturation preincubated for 15 mins followed by Pre-let-7d addition and measured after 5 hrs by cat-ELCCA; summary of the method: as §1
[3] = test system: microRNA 21; assay: Inhibition of Dicer mediated biotinylated pre-miRNA-21 (unknown origin) maturation at 1 mM measured after 15 mins by cat-ELCCA relative to control; type: nucleic-acid assay
Summary of the method: (§2)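 Single-point cat-ELCCA screen at 1.0 mM compound. Recombinant Dicer is used in excess over the pre-miRNA substrate to give enough signal-to-background. The read-out is percent inhibition of processing.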

[4] = test system: microRNA 21; assay: […] miR-21 RNA in human HeLA cells transfected with pmirGLO empty vector incubated for 48 hrs by Dual-Glo luciferase assay; type: cell-based
[5] = test system: microRNA 21; assay: […] miR-21 RNA in human HeLA cells transfected with pmir21 vector incubated for 48 hrs by Dual-Glo luciferase assay; type: cell-based
[6] = target: microRNA 21; assay: Binding affinity to biotinylated pre-miRNA-21 (unknown origin) by SPR analysis; type: nucleic-acid assay
[7] = Binding affinity to biotinylated pre-let-7d microRNA (unknown origin) by SPR analysis
[8] = test system: microRNA 21; assay: Inhibition of Dicer mediated biotinylated pre-miRNA-21 (unknown origin) maturation in presence of 1 to 3 mM MgCl2 preincubated for 15 mins followed by pre-miRNA-21 addition and measured after 5 hrs by cat-ELCCA; type: nucleic-acid assay
[9] = test system: microRNA 21; assay: Inhibition of Dicer mediated biotinylated pre-miRNA-21 (unknown origin) maturation in presence of 1;1 ratio of CaCl2 and MgCl2 preincubated for 15 mins followed by pre-miRNA-21 addition and measured after 5 hrs by cat-ELCCA; type: nucleic-acid assay
[10] = test system: Escherichia coli; assay: Inhibition of Escherichia coli RNase 3 dsRBD assessed as inhibition of pre-miRNA-21 maturation incubated for 0.5 to 1 hr
[11] = Inhibition of biotinylated pre-let-7d (unknown origin) maturation at 1 mM preincubated for 15 mins followed by Pre-let-7d addition and measured after 5 hrs by cat-ELCCA; summary of the method: as §2
[12] = test system: microRNA 21; assay: Inhibition of Dicer mediated 5'-biotinylated PEG linked pre-miRNA-21 (unknown origin) maturation; type: nucleic-acid assay

IC50 [1] [µM] | inhibition [3] | IC50 ([2]; read-out: IC50) [µM] | Structure (SMILES) | other results
15 |  |  | CN1c2ccccc2C(C)(C)C12C=Cc1cc(O)ccc1O2 (centres undefined) | IC50 [2]: Not Active
434 to 1000 | 40 to 100% | 421 to 865 | CN(C)[C@@H]1C(O)=C(C(N)=O)C(=O)[C@@]2(O)C(O)=C3C(=O)c4c(O)cccc4[C@@](C)(O)[C@H]3C[C@@H]12 [TETRACYCLINE] | Activity [4]: inactive; Activity [5]: inactive
645 |  |  | O=c1oc2c(-c3cccc(Cl)c3)cc(O)cc2s1 | IC50 [2]: Not Active
398 |  |  | Oc1ccc(-c2csc(Cc3c[nH]c4ccccc34)n2)cc1O | IC50 [2]: Not Active
148 |  |  | COc1ccc(-c2cc(-c3cc(OC)ccc3O)[nH]n2)cc1 | IC50 [2]: Not Active
200 to 918 | 40 to 100% | 431 to 1020 | CN(C)[C@@H]1C(O)=C(C(N)=O)C(=O)[C@@]2(O)C(O)=C3C(=O)c4c(O)cccc4[C@@](C)(O)[C@H]3[C@H](O)[C@@H]12 [OXYTETRACYCLINE] | 
229 |  |  | Nc1ccc(-c2nc3cc(-c4nc5ccccc5o4)ccc3[nH]2)cc1 | IC50 [2]: Not Active
 | 40 to 100% |  | CN(C)[C@H]1C(O)=C(C(N)=O)C(=O)[C@@]2(O)C(O)=C3C(=O)c4c(O)cccc4[C@@](C)(O)[C@H]3C[C@@H]12 | 
692 |  |  | O=c1nc(/C=C/c2ccc(O)c(O)c2)oc2ccccc12 | IC50 [2]: Not Active

More lines, now with the values behind:

Structure (SMILES) | IC50 [1] [µM] | inhibition [3] | IC50 ([2]; read-out: IC50) [µM] | other results
Cc1c2c(c(O)c3c(O)cccc13)C(=O)[C@]1(O)C(=O)C(C(N)=O)=C(O)[C@@H](N(C)C)[C@@H]1C2 |  | 40 to 100% |  | 
CN(C)[C@@H]1C(O)=C(C(N)=O)C(=O)[C@@]2(O)C(O)=C3C(=O)c4c(O)ccc(Cl)c4[C@@](C)(O)[C@H]3C[C@@H]12 [CHLORTETRACYCLINE] | 155 to 274 | 40 to 100% | 237 to 307 | 
C=C1c2cccc(O)c2C(=O)C2=C(O)[C@]3(O)C(=O)C(C(N)=O)=C(O)[C@@H](N(C)C)[C@@H]3[C@@H](O)[C@H]12 [METHACYCLINE] | 56 to 437 | 40 to 100% | 97 to 749 | Kd ([6]; read-out: Kd): 9.9 µM; Kd ([7]; read-out: Kd): 17 µM; inhibition [8]: Active; inhibition [9]: Active; inhibition [10]: Active; Activity [4]: inactive; Activity [5]: inactive
C=C1c2c(Cl)ccc(O)c2C(=O)C2=C(O)[C@]3(O)C(=O)C(C(N)=O)=C(O)[C@@H](N(C)C)[C@@H]3[C@@H](O)[C@H]12 [MECLOCYCLINE] | 62 to 196 | 40 to 100% | 80 to 240 | Kd ([6]; read-out: Kd): 2.1 µM; Kd ([7]; read-out: Kd): 5.8 µM; Activity [4]: inactive; Activity [5]: inactive
C[C@H]1c2cccc(O)c2C(=O)C2=C(O)[C@]3(O)C(=O)C(C(N)=O)=C(O)[C@@H](N(C)C)[C@@H]3[C@@H](O)[C@@H]21 [DOXYCYCLINE] | 433 to 1410 | 40 to 100% | 433 to 1300 | 
NC[C@H]1O[C@H](O[C@H]2[C@H](O)[C@@H](O[C@H]3O[C@H](CO)[C@@H](O)[C@H](N)[C@H]3O)[C@H](N)C[C@@H]2N)[C@H](O)[C@@H](O)[C@@H]1O [KANAMYCIN] |  | inactive |  | Kd ([6]; read-out: Kd): 0.1 to 0.7 µM; inhibition [11]: inactive
CN1CCN(c2ccc3[nH]c(-c4ccc5[nH]c(-c6ccc(O)cc6)nc5c4)nc3c2)CC1 |  | inactive |  | inhibition [11]: inactive
NC(=O)C1=C(O)C[C@@H]2C[C@@H]3Cc4cccc(O)c4C(=O)C3=C(O)[C@]2(O)C1=O [INCYCLINIDE] | 358 to 469 |  | 383 to 775 | Kd [6]: Not Active; Kd [7]: Not Active; inhibition [1]: Dose-dependent effect; inhibition [2]: Dose-dependent effect
CN1CCN(c2ccc3nc(-c4ccc5nc(-c6ccc(O)cc6)[nH]c5c4)[nH]c3c2)CC1 |  |  |  | Kd ([6]; read-out: Kd): 0.1 to 0.7 µM
CN(C)c1ccc(O)c2c1C[C@H]1C[C@H]3[C@H](N(C)C)C(O)=C(C(N)=O)C(=O)[C@@]3(O)C(O)=C1C2=O [MINOCYCLINE] | 305 to 539 | 40 to 100% | 437 to 744 | 
CN(C)c1cc(NC(=O)CNC(C)(C)C)c(O)c2c1C[C@H]1C[C@H]3[C@H](N(C)C)C(O)=C(C(N)=O)C(=O)[C@@]3(O)C(O)=C1C2=O |  | 40 to 100% |  | 
CN[C@@H]1[C@H](O[C@H]2[C@H](O[C@H]3[C@H](O)[C@@H](O)[C@H](N=C(N)N)[C@@H](O)[C@@H]3N=C(N)N)O[C@@H](C)[C@]2(O)C=O)O[C@@H](CO)[C@H](O)[C@H]1O [STREPTOMYCIN] |  | inactive |  | Kd ([6]; read-out: Kd): 0.1 to 0.7 µM; inhibition [11]: inactive
CN(C)[C@@H]1C(O)=C(C(N)=O)C(=O)[C@@]2(O)C(O)=C3C(=O)c4c(O)ccc(Cl)c4[C@@H](O)[C@H]3C[C@@H]12 |  | 40 to 100% |  | 
CC(=O)Oc1cccc2c1C(=O)C1=C(O)[C@]3(OC(C)=O)C(=O)C(C(N)=O)=C(O)[C@@H](N(C)C)[C@@H]3[C@@H](OC(C)=O)[C@@H]1[C@]2(C)OC(C)=O |  |  |  | inhibition [12]: Active
NC[C@@H]1O[C@H](O[C@H]2[C@@H](O)[C@H](O[C@@H]3[C@@H](O)[C@H](N)C[C@H](N)[C@H]3O[C@H]3O[C@H](CN)[C@@H](O)[C@H](O)[C@H]3N)O[C@@H]2CO)[C@H](N)[C@@H](O)[C@@H]1O [FRAMYCETIN] |  | inactive |  | Kd ([6]; read-out: Kd): 0.1 to 0.7 µM; inhibition [11]: inactive
